For data set [1] the following is noted: ref NIST (National Institute of Standards and Technology, n.d); cited from earlier work.
A short description of data set [2]: In vitro powder dissolution in pH 6.8 and pH 7.0 media. The format is physicochemical. The procedure, abridged:
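60 mg emodin, or an equivalent amount of cocrystal, added to 900 mL of pH 6.8 or pH 7.0 medium at 37 °C with propeller at 100 rpm. Autosampled 1 mL at 10–720 min (nine points), centrifuged 13,400 rpm for 10 min, supernatant by HPLC. Run in triplicate.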

Data set [3] in a line: Equilibrium solubility, shake-flask method. It counts as physicochemical. Particulars: pH 1.2, pH 4.5, pH 6.8, 37 °C. A digest of the protocol: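 Shake-flask method: excess solid stirred in 5 mL of water or pH 1.2, 4.5 or 6.8 buffer at 37 °C for 72 h. Samples were centrifuged, and the supernatant was assayed directly by HPLC using a modified Chinese Pharmacopoeia method.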

Data set [4] is classed as in vivo, Sprague Dawley rats. The procedure, abridged:
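Male SD rats (250 ± 20 g), acclimated one week, n = 6 per group, oral single dose. Plasma separated at 4 °C, stored −80 °C, acetonitrile-precipitated with chrysophanol internal standard and diluted with water. Emodin quantified by HPLC-MS/MS, C18 column at 40 °C, triple quadrupole.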

[5] abbreviates: male, Sprague Dawley, rat, plasma, po, 100 mg/kg.

Turning to `Cc1nc(C)c(C)nc1C` [TMP, Tetramethylpyrazine], the Sublimation enthalpy in data set [1] is 22.6 kcal/mol.
For `Cc1cc(O)c2c(c1)C(=O)c1cc(O)cc(O)c1C2=O` [EMO, Emodin], the “Apparent dissolution (detectability)” value in data set [2] is on record as “undetectability”. Further, in data set [3], the “Solubility in purified water and three other media” value is “negligible solubility”. In data set [4] (setting [5]), the AUC(0-inf) – broadly, total exposure, with the tail of the curve extrapolated – is 33400 ng·h/mL; the AUC(0-t) (as a rule, the area under the concentration-time curve up to a stated or last time point) came to 2370 ± 947 ng·h/mL; the Cmax (commonly the maximum level reached in the sampled fluid or tissue) amounted to 274 ± 160 ng/mL; the MRT inf (commonly the average time that molecules of a dose stay in the body) was determined as 5.9 ± 5.41 h. Further, in data set [4] (setting [5]), the MRT last (commonly the average time that molecules of a dose stay in the body) was 10.3 ± 1.94 h; the Tmax (commonly the time at which the peak concentration occurs) is 11 ± 1.67 h; the half-life – broadly, the time in which the quantity being followed falls by half – was 4.13 ± 1.97 h. In data set [4] (rats, oral, EMO 100 mg/kg or equimolar cocrystal, plasma EMO, n = 6), this molecule showed a CLz of 4 ± 3 mL/h/kg.

The values are drawn from article PMC12657421 (International Journal of Pharmaceutics: X, 2025).
